Measured values published in ChEMBL document CHEMBL1125639, “Synthesis and resolution of (+-)-7-chloro-8-hydroxy-1-(3'-iodophenyl)-3-methyl-2,3,4,5-tetrahydro- 1H-3- benzazepine (TISCH): a high affinity and selective iodinated ligand for CNS D1 dopamine receptor” (J Med Chem, 1991).
“And” between values parts separate entries of the source, which are not always exact repeats. Equal values may be shown once.

Experiments:
Rattus norvegicus [1] = test: Ratio of regional brain distribution in striatum to that of cerebellum at 4 hr after intravenous injection; assay type: ADME, organism-based; details: in vivo
Method in brief: (§1)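 After femoral-vein injection of [125I]-labeled ligand (2-5 μCi, ~2200 Ci/mmol, 0.2 mL saline, ether anesthesia) into male Sprague-Dawley rats (225-300 g), brains were dissected into cortex, striatum and cerebellum, weighed and gamma-counted. % dose/gram calculated against diluted initial dose; regional ratio = % dose/gram of region divided by that of cerebellum.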

Rattus norvegicus [2] = test: Regional brain distribution of compound in rats cerebellum after an intravenous injection was measured at 4 hr; assay type: ADME, organism-based; details: in vivo; method in brief: as §1
Rattus norvegicus [3] = test: Regional brain distribution of compound in rats cerebellum after an intravenous injection was measured at 30 min; assay type: ADME, organism-based; details: in vivo, 0.5 h; method in brief: as §1
Rattus norvegicus [4] = test: Biodistribution of compound in rats brain after an intravenous injection was measured at 24 hr; assay type: ADME, organism-based; details: in vivo
Method in brief: (§2)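 Rats (male Sprague-Dawley, 225-300 g) given the 125I ligand (2-5 μCi, ~2200 Ci/mmol) in 0.2 mL saline via the femoral vein under ether anesthesia, then killed at set times. Whole brain removed, weighed and gamma-counted. % dose/organ is taken against diluted injectate aliquots. Mean of 3 rats ± std dev.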

Rattus norvegicus [5] = test: Biodistribution of compound in rats blood after an intravenous injection was measured at 2 min; assay type: ADME, organism-based; details: in vivo
Method in brief: (§3)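 Male Sprague-Dawley rats (225-300 g), free access to food and water. Under ether anesthesia, given 0.2 mL saline containing 125I-labelled ligand (2-5 μCi, ~2200 Ci/mmol) into the femoral vein. Killed by cardiac excision at set times. Organs removed, weighed and gamma-counted. % dose/organ is taken against diluted injectate aliquots, with blood and muscle assumed to be 7% and 40% of body weight. Mean of 3 rats ± std dev.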

Rattus norvegicus [6] = test: Biodistribution of compound in rats thyroid after an intravenous injection was measured at 2 min; assay type: ADME, organism-based, Thyroid gland; details: in vivo
Method in brief: (§4)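 Male Sprague-Dawley rats (225-300 g), free access to food and water; under ether anesthesia, 0.2 mL saline containing [125I]-labeled ligand (2-5 μCi, ~2200 Ci/mmol) injected into femoral vein; killed by cardiac excision under ether at set times. […] removed, weighed, gamma-counted; % dose/organ from comparison with diluted aliquots of injectate; mean of 3 rats ± std dev.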

Rattus norvegicus [7] = test: Biodistribution of compound in rats lung after an intravenous injection was measured at 30 min; assay type: ADME, organism-based; details: in vivo, 0.5 h; method in brief: as §3
Rattus norvegicus [8] = test: Biodistribution of compound in rats lung after an intravenous injection was measured at 4 hr; assay type: ADME, organism-based; details: in vivo; method in brief: as §3
Rattus norvegicus [9] = test: Biodistribution of compound in rats thyroid after an intravenous injection was measured at 1 hr; assay type: ADME, organism-based, Thyroid gland; details: in vivo; method in brief: as §3
Rattus norvegicus [10] = test: Biodistribution of compound in rats heart after an intravenous injection was measured at 2 min; assay type: ADME, organism-based; details: in vivo; method in brief: as §3
Rattus norvegicus [11] = test: Regional brain distribution of compound in rats cerebellum after an intravenous injection was measured at 1 hr; assay type: ADME, organism-based; details: in vivo; method in brief: as §1
Rattus norvegicus [12] = test: Regional brain distribution of compound in rats striatum after an intravenous injection was measured at 4 hr; assay type: ADME, organism-based; details: in vivo; method in brief: as §1
Rattus norvegicus [13] = test: Biodistribution of compound in rats thyroid after an intravenous injection was measured at 30 min; assay type: ADME, organism-based, Thyroid gland; details: in vivo, 0.5 h; method in brief: as §4
Rattus norvegicus [14] = test: Biodistribution of compound in rats skin after an intravenous injection was measured at 1 hr; assay type: ADME, organism-based, Zone of skin; details: in vivo; method in brief: as §3
Rattus norvegicus [15] = test: Biodistribution of compound in rats kidney after an intravenous injection was measured at 4 hr; assay type: ADME, organism-based; details: in vivo; method in brief: as §3
Rattus norvegicus [16] = test: Biodistribution of compound in rats muscle after an intravenous injection was measured at 1 hr; assay type: ADME, organism-based, Muscle tissue; details: in vivo; method in brief: as §3
[17] = Ratio of regional brain distribution in striatum to that of cerebellum at 2 min after intravenous injection; assay type: functional; method in brief: as §1
Rattus norvegicus [18] = test: Regional brain distribution of compound in rats striatum after an intravenous injection was measured at 1 hr; assay type: ADME, organism-based; details: in vivo; method in brief: as §1
Rattus norvegicus [19] = test: Biodistribution of compound in rats blood after an intravenous injection was measured at 24 hr; assay type: ADME, organism-based; details: in vivo; method in brief: as §3
Rattus norvegicus [20] = test: Biodistribution of compound in rats spleen after an intravenous injection was measured at 4 hr; assay type: ADME, organism-based; details: in vivo; method in brief: as §3
Rattus norvegicus [21] = test: Biodistribution of compound in rats kidney after an intravenous injection was measured at 30 min; assay type: ADME, organism-based; details: in vivo, 0.5 h; method in brief: as §3
Rattus norvegicus [22] = test: Biodistribution of compound in rats blood after an intravenous injection was measured at 1 hr; assay type: ADME, organism-based; details: in vivo; method in brief: as §3
Rattus norvegicus [23] = test: Biodistribution of compound in rats brain after an intravenous injection was measured at 1 hr; assay type: ADME, organism-based; details: in vivo; method in brief: as §2
Rattus norvegicus [24] = test: Biodistribution of compound in rats liver after an intravenous injection was measured at 2 min; assay type: ADME, organism-based; details: in vivo; method in brief: as §3
Rattus norvegicus [25] = test: Biodistribution of compound in rats liver after an intravenous injection was measured at 1 hr; assay type: ADME, organism-based; details: in vivo; method in brief: as §3
Rattus norvegicus [26] = test: Biodistribution of compound in rats heart after an intravenous injection was measured at 4 hr; assay type: ADME, organism-based; details: in vivo; method in brief: as §3
Rattus norvegicus [27] = test: Biodistribution of compound in rats thyroid after an intravenous injection was measured at 4 hr; assay type: ADME, organism-based, Thyroid gland; details: in vivo; method in brief: as §4
Rattus norvegicus [28] = test: Biodistribution of compound in rats heart after an intravenous injection was measured at 30 min; assay type: ADME, organism-based; details: in vivo, 0.5 h; method in brief: as §3

CN1CCc2cc(Cl)c(O)cc2[C@@H](c2cccc(I)c2)C1
Biodistribution (Rattus norvegicus [1]): 56.5
Biodistribution (Rattus norvegicus [2]): 0.011
Biodistribution (Rattus norvegicus [3]): 0.248
Biodistribution (Rattus norvegicus [4]): 0.001
Biodistribution (Rattus norvegicus [5]): 3.28
Biodistribution (Rattus norvegicus [6]): 0.121
Biodistribution (Rattus norvegicus [7]): 1.24
Biodistribution (Rattus norvegicus [8]): 0.122
Biodistribution (Rattus norvegicus [9]): 0.059
Biodistribution (Rattus norvegicus [10]): 1.14
Biodistribution (Rattus norvegicus [11]): 0.129
Biodistribution (Rattus norvegicus [12]): 0.6
Biodistribution (Rattus norvegicus [13]): 0.042 and 0.042%
Biodistribution (Rattus norvegicus [14]): 7.42
Biodistribution (Rattus norvegicus [15]): 0.476
Biodistribution (Rattus norvegicus [16]): 8.59
Ratio [17]: 1.28
Biodistribution (Rattus norvegicus [18]): 1.455
Biodistribution (Rattus norvegicus [19]): 0.046
Biodistribution (Rattus norvegicus [20]): 0.015
Biodistribution (Rattus norvegicus [21]): 0.945
Biodistribution (Rattus norvegicus [22]): 0.847
Biodistribution (Rattus norvegicus [23]): 0.568
Biodistribution (Rattus norvegicus [24]): 15.78
Biodistribution (Rattus norvegicus [25]): 9.814
Biodistribution (Rattus norvegicus [26]): 0.014
Biodistribution (Rattus norvegicus [27]): 0.118
Biodistribution (Rattus norvegicus [28]): 0.137
